Measured values: ChEMBL document CHEMBL1135980, “Novel angular benzophenazines: dual topoisomerase I and topoisomerase II inhibitors as potential anticancer agents” (J Med Chem, 2002)

Experiments:
[1] = test system: NCI-H69; assay: Cytotoxicity measured using the drug resistant, P-glycoprotein (Pgp) expressing human small cell lung carcinoma cell line H69/LX4; format: functional, cell-based
Summary of the method: (§1)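 H69/P (parental) or H69/LX4 (P-glycoprotein-overexpressing) human SCLC cells; compound added, then 5-6 days incubation; proliferation read with Alamar Blue.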

[2] = test system: COR-L23; assay: Cytotoxicity measured using the COR-L23 parental (COR-L23/P) human non small cell lung carcinoma cell line; format: functional, cell-based
Summary of the method: (§2)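 COR-L23/P (parental) or COR-L23/R (MRP-overexpressing) human NSCLC cells; compound added, then 5-6 days incubation; proliferation read by sulforhodamine B staining.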

[3] = test system: NCI-H69; assay: Rf is the resistance factor and is the ratio of the IC50 on the resistant cell line over the IC50 on the parental H69/P cell line; format: functional, Homo sapiens
Summary of the method: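 Resistance factor computed as IC50 in H69/LX4 (Pgp-overexpressing) divided by IC50 in H69/P. Both IC50s come from a 5-6 day Alamar Blue proliferation assay.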

[4] = test system: COR-L23; assay: Cytotoxicity measured with the drug resistant human non small cell lung carcinoma cell line COR-L23 (COR-L23/R) which over expresses multidrug resistance associated with protein(MRP); format: functional, cell-based; summary of the method: as §2
[5] = pharmacokinetics in female BALB/c mice measured as Kel after 50 mg/kg Preoral administration; format: ADME, organism-based; parameters: dose 50 mg/kg; conditions: mouse, in vivo, po
Summary of the method: (§3)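 Female Balb/c mice given 50 mg/kg by oral gavage. Blood taken by cardiac puncture under anaesthesia into heparinized syringes at 2 min-24 h. Plasma analyzed by HPLC; plasma PK parameters derived, with oral bioavailability relative to iv dosing.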

[6] = pharmacokinetics in female BALB/c mice measured as Cmax after 50 mg/kg iv administration; format: ADME, organism-based; parameters: dose 50 mg/kg, route intravenous; conditions: mouse, in vivo
Summary of the method: (§4)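 Female Balb/c mice dosed intravenously at 20 or 50 mg/kg. Blood taken by cardiac puncture under anaesthesia into heparinized syringes at times from 2 min to 24 h. Plasma prepared by centrifugation and drug measured by HPLC; plasma PK parameters derived.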

[7] = pharmacokinetics in female BALB/c mice measured as Cmax after 50 mg/kg Preoral administration; format: ADME, organism-based; parameters: route oral, dose 50 mg/kg; conditions: mouse, in vivo, po; summary of the method: as §3
[8] = test system: Mus musculus; assay: pharmacokinetics in female BALB/c mice measured as AUC after 20 mg/kg iv administration; format: ADME, organism-based; parameters: dose 20 mg/kg, route intravenous; conditions: in vivo; summary of the method: as §4
[9] = pharmacokinetics in female BALB/c mice measured as Cl after 20 mg/kg iv administration; format: ADME, organism-based; parameters: dose 20 mg/kg, route intravenous; conditions: mouse, in vivo; summary of the method: as §4
[10] = pharmacokinetics in female BALB/c mice measured as Vss after 50 mg/kg iv administration; format: ADME, organism-based; parameters: dose 50 mg/kg, route intravenous; conditions: mouse, in vivo, read-out: Vss; summary of the method: as §4
[11] = pharmacokinetics in female BALB/c mice measured as Vss after 20 mg/kg iv administration; format: ADME, organism-based; parameters: dose 20 mg/kg, route intravenous; conditions: mouse, in vivo, read-out: Vss; summary of the method: as §4
[12] = Rf is the resistance factor and is the ratio of the IC50 on the resistant cell line over the IC50 on the parental COR-L23/P cell line; conditions: human
Summary of the method: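 Resistance factor computed as IC50 in COR-L23/R (MRP-overexpressing) divided by IC50 in COR-L23/P. Both IC50s come from a 5-6 day sulforhodamine B proliferation assay.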

[13] = pharmacokinetics in female BALB/c mice measured as bioavailability (F) after 50 mg/kg peroral administration; format: ADME, organism-based; conditions: mouse, in vivo, po; summary of the method: as §3
[14] = test system: Mus musculus; assay: pharmacokinetics in female BALB/c mice measured as AUC after 50 mg/kg Preoral administration; format: ADME, organism-based; parameters: dose 50 mg/kg; conditions: in vivo, po; summary of the method: as §3
[15] = pharmacokinetics in female BALB/c mice measured as Kel after 20 mg/kg iv administration; format: ADME, organism-based; parameters: dose 20 mg/kg, route intravenous; conditions: mouse, in vivo; summary of the method: as §4
[16] = pharmacokinetics in female BALB/c mice measured as Cmax after 20 mg/kg iv administration; format: ADME, organism-based; parameters: dose 20 mg/kg, route intravenous; conditions: mouse, in vivo; summary of the method: as §4
[17] = test system: Mus musculus; assay: pharmacokinetics in female BALB/c mice measured as AUC after 50 mg/kg iv administration; format: ADME, organism-based; parameters: dose 50 mg/kg, route intravenous; conditions: in vivo; summary of the method: as §4
[18] = pharmacokinetics in female BALB/c mice measured as Kel after 50 mg/kg iv administration; format: ADME, organism-based; parameters: dose 50 mg/kg, route intravenous; conditions: mouse, in vivo; summary of the method: as §4
[19] = pharmacokinetics in female BALB/c mice measured as Cl after 50 mg/kg iv administration; format: ADME, organism-based; parameters: dose 50 mg/kg, route intravenous; conditions: mouse, in vivo; summary of the method: as §4
[20] = test system: NCI-H69; assay: Cytotoxicity measured using the H69 parental (H69/P) human small cell lung carcinoma cell line; format: functional, cell-based; summary of the method: as §1

Row | SMILES | Rf [12] | IC50 [1] | IC50 [2] | Rf [3] | IC50 [4] | IC50 [20] | also measured
1 | CC[C@@]1(O)C(=O)OCc2c1cc1n(c2=O)Cc2cc3c(CN(C)C)c(O)ccc3nc2-1 [TOPOTECAN] |  | 0.0629 µM | 0.0132 µM | 3.9 | 0.02 µM |  | 
2 | COc1ccc2c(ccc3nc4cccc(C(=O)NCCN(C)C)c4nc32)c1 | 1.2 | 0.185 µM | 0.068 µM | 1.3 | 0.079 µM | 0.141 µM | 
3 | COc1cccc2c1C(=O)c1c(O)c3c(c(O)c1C2=O)C[C@@](O)(C(=O)CO)C[C@@H]3O[C@H]1C[C@H](N)[C@H](O)[C@H](C)O1 [DOXORUBICIN] |  | 3.87 µM | 0.0201 µM | 142 | 0.319 µM |  | 
4 | CN(C)CCCOc1cccc2c1ccc1nc3cccc(C(=O)NCCN(C)C)c3nc12 |  | 0.091 µM |  | 0.8 |  | 0.116 µM | 
5 | COc1cccc2c1ccc1nc3cccc(C(=O)NCC(O)CN)c3nc12 (stereo not drawn) |  | > 5 µM |  | >9.7 |  | 0.515 µM | 
6 | C#CCOc1cccc2c1ccc1nc3cccc(C(=O)NCCN(C)C)c3nc12 |  | 0.061 µM |  | 1.5 |  | 0.04 µM | 
7 | CN(C)CCNC(=O)c1cccc2nc3ccc4ccccc4c3nc12 | 1.4 | 0.13 µM | 0.102 µM | 1.9 | 0.14 µM |  | 
8 | COc1cc(C(=O)NCCN(C)C)c2nc3c(ccc4c(OC)cccc43)nc2c1 |  | 0.025 µM |  | 1.3 |  | 0.019 µM | 

Second part, led by results:

Row | Rf [12] | SMILES | IC50 [1] | IC50 [2] | Rf [3] | IC50 [4] | IC50 [20] | also measured
9 | 1.2 | COc1cccc2c1ccc1nc3cccc(C(=O)N[C@H](C)CN(C)C)c3nc12 | 0.029 µM | 0.0101 µM | 1.2 | 0.0121 µM |  | k el [5]: 3.33e-05 s⁻¹; Cmax [6]: 2900 ng/mL; Cmax [7]: 350 ng/mL; AUC [8]: 64 ug min m-1; clearance [9]: 6.3 mL/min; Vd [10]: 1.9 L; Vd [11]: 1.3 L; bioavailability [13]: 72%; AUC [14]: 114 ug min m-1; k el [15]: 7.33e-05 s⁻¹; Cmax [16]: 800 ng/mL; AUC [17]: 156 ug min m-1; k el [18]: 5e-05 s⁻¹; clearance [19]: 6.4 mL/min
10 | 1.1 | CN(C)CCNC(=O)c1cccc2nc3ccc4c(O)cccc4c3nc12 | 0.048 µM | 0.015 µM | 1.4 | 0.017 µM | 0.035 µM | 
11 | 1.2 | CN(C)CCNC(=O)c1cccc2nc3ccc4c([N+](=O)[O-])cccc4c3nc12 | 0.12 µM | 0.02 µM | 1.3 | 0.024 µM | 0.096 µM | 
12 | 1.4 | CN(C)CCNC(=O)c1cccc2nc3ccc4cc(O)ccc4c3nc12 | 0.193 µM | 0.067 µM | 1.8 | 0.096 µM | 0.109 µM | 
13 | 1.4 | COc1cccc2c1ccc1nc3cccc(C(=O)NCCN(C)C)c3nc12 | 0.049 µM | 0.014 µM | 1.4 | 0.02 µM |  | 
